From PubChem
Hits are enriched below; roughly 3.7% of the tested compounds scored in any of these assays.
Kir21 block: blocks the mouse Kir2.1 inward-rectifier potassium channel; P35561; HEK293-Kir2.1, FluxOR thallium flux fluorescence; active compounds read low; B-score at 10 µM; hit rate 0.85% among 310,000; AID 1672;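 active = fluorescence ratio B-score at or below minus 3 SD of library scores, with starting-brightness B-score within 2 SD, cut at about -4.2 in these data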;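 also: channel flux triggered by added potassium and thallium sulfate stimulus; B-score of peak minus minimum fluorescence over baseline after thallium stimulus; more negative B-score means stronger Kir2.1 block with less thallium influx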
Target sequence (P35561 whole entry, looked up): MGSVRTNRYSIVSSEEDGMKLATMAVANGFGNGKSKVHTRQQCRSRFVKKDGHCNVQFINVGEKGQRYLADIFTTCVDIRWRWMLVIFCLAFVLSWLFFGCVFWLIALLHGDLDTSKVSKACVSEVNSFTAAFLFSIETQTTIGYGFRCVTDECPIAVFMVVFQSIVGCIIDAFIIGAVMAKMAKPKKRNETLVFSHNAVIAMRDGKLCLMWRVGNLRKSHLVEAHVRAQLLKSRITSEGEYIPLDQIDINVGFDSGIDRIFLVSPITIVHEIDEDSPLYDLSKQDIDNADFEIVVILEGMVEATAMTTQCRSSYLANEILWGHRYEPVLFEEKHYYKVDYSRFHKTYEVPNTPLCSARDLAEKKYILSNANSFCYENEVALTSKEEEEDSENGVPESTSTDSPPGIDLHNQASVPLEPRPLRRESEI
KCNK9 block: blocks the human KCNK9 two-pore domain potassium channel. Q9NPC2. HEK293 KCNK9, FluxOR thallium flux fluorescence; active compounds read low. B-score at 10 µM. hit rate 1.2% among 310,000. AID 488922;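 active = ratio B-score over 3 SD below the library mean, with starting fluorescence within 5 SD of its mean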;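 also: negative B-score means less thallium flux so channel inhibition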
hERG protect: hERG (human) protection from proarrhythmic block; Q12809; CHO-hERG, FluxOR thallium flux, dofetilide IC70 present; activation (rescue from dofetilide block), less the hit threshold, % at 10 µM; hit rate 0.51% among 310,000;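 active = activation above the mean of controls blocked by dofetilide plus 5 SD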;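 also: thallium influx through hERG after potassium depolarization seen as dye fluorescence rise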
KCNQ1 act: potentiators or activators of human KCNQ1 potassium channel; hit rate 0.35% among 310,000; CHO-K1 KCNQ1, thallium flux FluxOR fluorescence; active compounds read high; B-score at 10 µM; P51787; AID 2648;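 active = fluorescence ratio B-score, a plate-corrected score, at least three library SD, with initial intensity B-score within 5 SD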
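Test system: CHO-K1 cells stably expressing KCNQ1 / Medium: assay buffer / Also added: depolarizing K+/Tl+ stimulus, K2SO4 and Tl2SO4 each 12.5 mM in 5x stock / Incubation: 90 min dye loading and 20 min compound exposure, both at room temperature / Signal: thallium influx via FluxOR fluorescence, kinetic imaging / Evaluation: B score of baseline-normalized fluorescence ratio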
KCNK3 block: human KCNK3 channel inhibition, primary screen | O14649 | CHO-KCNK3 thallium flux, FluxOR fluorescence; active compounds read low | B-score at 10 µM | hit rate 0.84% among 340,000 | AID 602410;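 active = B-score under library mean minus 4 SD, starting fluorescence ratio at most library mean plus 5 SD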;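 also: more negative B-score means stronger inhibition of thallium flux through KCNK3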
KCNQ1 block: blocks the human KCNQ1 potassium channel | CHO-K1 KCNQ1, FluxOR thallium flux fluorescence; active compounds read high | P51787 | AID 2642 | hit rate 1.3% among 310,000 | B-score at 10 µM;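 active = compounds whose thallium flux B-score, printed positive for inhibition, exceeds three library SD while starting fluorescence stays within three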;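 also: channel opened by potassium depolarization with thallium stimulus after 20 min compound exposure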
KCNK9 inh conf: confirmation of human KCNK9 potassium channel inhibitors | shares compounds with KCNK9 block | HEK293 KCNK9 cells, FluxOR thallium flux fluorescence | inhibition, % at 10 µM | hit rate 43% among 4,900;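 active = thallium signal inhibited by more than 5 SD of the compound-free buffer control wells, on both duplicate plates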;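 also: 0% = assay buffer control wells without compound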
Kir21 sel: tests whether KCNK9 modulators also affect mouse Kir2.1 | AID 492993 | shares compounds with KCNK9 block | Kir2.1 cells, FluxOR thallium flux fluorescence | inhibition, % at 10 µM | hit rate 4% among 4,900;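 active = thallium signal drop more than 5 SD beyond the mean of the no-compound control wells, seen in both duplicate plates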;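 also: signal is fluorescence rise after thallium addition divided by baseline fluorescence; plate controls were assay buffer only for no effect and full block by chlorpromazine control for full effect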
HEK293 Tl ctr: second counter-screen for KCNK9 modulators: effect in non-induced cells | shares compounds with KCNK9 block | non-induced KCNK9-HEK293, FluxOR thallium flux | inhibition, % at 10 µM | hit rate 40% among 4,900 | AID 492997;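 active = thallium signal drop beyond 5 SD of the untreated control mean, on both duplicate plates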;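 also: plate controls were buffer only IC0 wells for no effect and SID17386958 at its maximal inhibitory level for full effect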
The depositor's hits bear a star; i = inactive; . = not tested or not shown.

SMILES | Kir21 block | KCNK9 block | hERG protect | KCNQ1 act | KCNK3 block | KCNQ1 block | KCNK9 inh conf | Kir21 sel | HEK293 Tl ctr
CCOC(=O)N1CCN(Cc2c(NC(=O)c3ccco3)sc(C)c2C)CC1 | -0.05 | i | -4 | i | i | i | . | . | .
CC(CCc1ccccc1)NC(=O)COC(=O)C1CCC(C(C)(C)C)CC1 (stereo not drawn) | -1.4 | i | -10 | i | i | i | i | i | i
O=C(NC(=S)Nc1ccc(Cc2ccncc2)cc1)c1ccc(F)cc1 | -1.1 | i | -1 | i | i | i | . | . | .
CC(C)(C)C(=O)O/N=C1\CCS(=O)(=O)c2sccc21 | -1.5 | i | -4 | i | i | i | . | . | .
O=C1CCC(/C=C/c2ccccc2)=NN1Cc1ccc(Cl)c(Cl)c1 | 0.47 | i | -5 | i | i | i | i | i | i
Cc1cccc(C)c1NC(=S)NC(C)(C)CO | 1.4 | i | -7 | i | i | i | . | . | .
CCn1cc(CN2CCC(n3nccc3NC(=O)c3ccccc3C)CC2)c(C)n1 | 0.59 | i | -7 | i | i | i | . | . | .
Cn1c(CCCOc2ccc(Cl)cc2Cl)nnc1SCC(=O)Nc1ccc(F)c(Cl)c1 | 1.5 | i | -9 | i | i | i | i | i | i
CC(C)COc1ccc(C(=S)N2CCCC2)cc1 | 1.1 | i | -7 | i | i | i | . | . | .
COc1ccc(CCCc2nnc(SCC(=O)Nc3cc(C)ccc3C)o2)cc1 | -2.8 | i | 1 | i | i | i | i | i | i
O=C(c1ccccc1)c1nn(-c2ccccc2)c2nnc(Cc3ccccc3)c(=O)n12 | 3 | i | -20 | i | i | i | i | i | i
CC1CCN(c2ccccc2NC(=O)c2ccc(C#N)cc2F)CC1 | -0.11 | i | -8 | i | i | i | . | . | .
CC(C1CC2CCC1C2)n1c(-c2cccs2)n[nH]c1=S (stereo not drawn) | -0.02 | -11* | -4 | i | i | i | 54%* | i | i
Cc1nnc(NC(=O)c2sc3ccccc3c2Cl)s1 | -1.7 | i | -4 | i | i | i | . | . | .
COc1cc(OC)cc(C(=O)NNC(=O)c2ccc(S(=O)(=O)N3CC(C)OC(C)C3)cc2)c1 (stereo not drawn) | 0.04 | i | -9 | i | i | i | . | . | .
Fc1ccc(Sc2nc(-c3ccccc3)nnc2C(F)(F)F)cc1 | 0.78 | i | -7 | i | i | i | i | i | i
CC(C)C(C)NC(=O)COC(=O)/C=C/c1ccc(S(=O)(=O)N2CCc3ccccc32)cc1 (stereo not drawn) | -0.52 | i | -4 | i | i | i | . | . | .
CCN1c2ccccc2-c2nc3ccccc3n2C1c1cccs1 (stereo not drawn) | -0.43 | -9.3* | -7 | i | i | i | 59%* | i | 62%*
COc1cccc(C(=O)C2CCCN(Cc3cccn3-c3ccccn3)C2)c1 (stereo not drawn) | -1.8 | i | -23 | i | i | i | . | . | .
O=C(Nc1ccccc1)c1ccccc1OCc1cccc([N+](=O)[O-])c1 | 0.34 | -12* | -11 | i | i | i | i | i | 28%*
CC(C)Cc1cc(C(=O)N(C)C2CCCN(Cc3ccccc3F)C2)n(C)n1 (stereo not drawn) | -1.4 | i | -1 | i | i | i | . | . | .
N/C(Cc1ccc(Cl)cc1Cl)=N\OC(=O)c1cccs1 | -0.09 | i | -19 | i | i | i | . | . | .
O=C(COC(=O)c1cc(S(=O)(=O)N2CCOCC2)c(Cl)cc1Cl)c1ccc[nH]1 | . | . | . | . | i | . | . | . | .
CN1CCN(CCCNC(=O)c2ccc(/C=C3\Oc4ccccc4N(Cc4ccccc4F)C3=O)cc2)CC1 | 0.04 | i | -20 | i | i | i | . | . | .
O=C(CSc1nnc(CCc2ccccc2)n1-c1ccc(Cl)cc1)NCc1ccccc1 | -3.4 | i | -4 | i | i | i | . | . | .
SMILES | Kir21 block | KCNK9 block | hERG protect | KCNQ1 act | KCNK3 block | KCNQ1 block | KCNK9 inh conf | Kir21 sel | HEK293 Tl ctr
COC(=O)c1sc(-c2ccc(Cl)cc2)cc1NC(=O)CSCC(=O)O | 0.01 | i | -13 | i | i | i | i | i | i
COc1cc2ccccc2cc1C(=O)N(CCN(C)C)c1nc2ccc(C)cc2s1 | 1.4 | i | -14 | i | i | i | . | . | .
Cc1ccc(CN(C(=O)C(F)(F)F)C(C(=O)NC2CCCCC2)c2ccco2)cc1 (stereo not drawn) | -0.23 | i | -5 | i | i | i | . | . | .
O=C(CC(Nc1ccccc1Cl)C(=O)OCC(=O)c1cccs1)c1ccccc1 (stereo not drawn) | -1.5 | -9.4* | -10 | i | i | i | 42%* | i | 28%*
CCCCn1c(N)c(N(CC(C)C)C(=O)c2ccc(OC)c(S(=O)(=O)N3CCOCC3)c2)c(=O)[nH]c1=O | . | . | . | . | i | . | . | . | .
CCCN(CC(=O)Nc1ccccc1OC)C(=O)CSc1ccc(Br)cc1C | . | . | . | . | i | . | . | . | .
CCCCn1c(SCC(=O)c2ccc(O)c(O)c2)nc2ccsc2c1=O | -3 | -16* | -20 | i | i | i | 40%* | i | i
O=C(Nc1cccc(NC(=O)c2cc([N+](=O)[O-])ccc2Cl)n1)c1cc([N+](=O)[O-])ccc1Cl | -0.46 | -8.2* | -12 | i | -9.9* | i | i | i | 26%*
C/C(=N\NC(=O)c1cccc(Br)c1)c1ccc(Br)cc1 | -0.9 | i | -10 | i | i | i | . | . | .
CC(=O)c1cccc(-n2c(CCC(=O)O)ccc2-c2ccc(C)cc2)c1 | 0.75 | -15* | 2 | i | i | i | i | i | i
Cc1oc(CC(C)C)cc1C(=O)Nc1cccc2ccccc12 | 0.92 | -9.5* | -4 | i | i | i | i | i | 40%*
Cc1[nH]nc(-c2ccc(O)c(C)c2O)c1Oc1ccccc1 | -0.42 | -14* | -17 | i | i | i | 34%* | i | i
Cc1cc(C)n(-c2nc(NCCN(C)C)c3c4c(sc3n2)COC(C)(C)C4)n1 | -1.1 | i | -12 | i | i | i | . | . | .
CCn1c(C)cc(C=C2C(=O)c3ccccc3C2=O)c1C | 0.13 | i | -6 | i | i | i | . | . | .
